In ChEMBL document CHEMBL4665627 (Eur J Med Chem, 2019):
Values after ≈ are worked out from the molar mass of the structure shown.

Columns and labels:
Assay type in all cases: functional
[1] = test system: Acinetobacter baumannii; experiment: Antibacterial activity against Acinetobacter baumannii assessed as inhibition of bacterial growth after 24 hrs by CLSI protocol based two fold serial dilution method
Procedure, shortened: (§1)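 Two-fold serial broth dilution in 96-well plates following CLSI; MIC (mM) taken as the lowest concentration giving complete growth inhibition; MIC values from three independent experiments.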

[2] = test system: Staphylococcus aureus; experiment: Antibacterial activity against Staphylococcus aureus assessed as inhibition of bacterial growth after 24 hrs by CLSI protocol based two fold serial dilution method; procedure, shortened: as §1
[3] = test system: Staphylococcus aureus; experiment: Antibacterial activity against methicillin-resistant Staphylococcus aureus N315 assessed as inhibition of bacterial growth after 24 hrs by CLSI protocol based two fold serial dilution method
[4] = test system: Staphylococcus aureus; experiment: Antibacterial activity against Staphylococcus aureus ATCC 25923 assessed as inhibition of bacterial growth after 24 hrs by CLSI protocol based two fold serial dilution method; procedure, shortened: as §1
[5] = test system: Klebsiella pneumoniae; experiment: Antibacterial activity against Klebsiella pneumoniae assessed as inhibition of bacterial growth after 24 hrs by CLSI protocol based two fold serial dilution method; procedure, shortened: as §1
[6] = test system: Candida parapsilosis; experiment: Antifungal activity against Candida parapsilosis ATCC 22019 assessed as inhibition of fungal growth after 24 hrs by CLSI protocol based two fold serial dilution method; conditions: Lodderomyces parapsilosis; procedure, shortened: as §1
[7] = test system: Escherichia coli; experiment: Antibacterial activity against Escherichia coli assessed as inhibition of bacterial growth after 24 hrs by CLSI protocol based two fold serial dilution method; procedure, shortened: as §1
[8] = test system: Candida albicans; experiment: Antifungal activity against Candida albicans assessed as inhibition of fungal growth after 24 hrs by CLSI protocol based two fold serial dilution method; procedure, shortened: as §1
[9] = test system: Aspergillus fumigatus; experiment: Antifungal activity against Aspergillus fumigatus assessed as inhibition of fungal growth after 24 hrs by CLSI protocol based two fold serial dilution method; procedure, shortened: as §1
[10] = test system: Pseudomonas aeruginosa; experiment: Antibacterial activity against Pseudomonas aeruginosa assessed as inhibition of bacterial growth after 24 hrs by CLSI protocol based two fold serial dilution method; procedure, shortened: as §1
[11] = test system: Pseudomonas aeruginosa; experiment: Antibacterial activity against Pseudomonas aeruginosa ATCC 27853 assessed as inhibition of bacterial growth after 24 hrs by CLSI protocol based two fold serial dilution method; procedure, shortened: as §1
[12] = test system: Staphylococcus aureus; experiment: Antibacterial activity against Staphylococcus aureus ATCC 29213 assessed as inhibition of bacterial growth after 24 hrs by CLSI protocol based two fold serial dilution method
[13] = test system: Candida tropicalis; experiment: Antifungal activity against Candida tropicalis assessed as inhibition of fungal growth after 24 hrs by CLSI protocol based two fold serial dilution method; procedure, shortened: as §1
[14] = test system: Candida albicans; experiment: Antifungal activity against Candida albicans ATCC 90023 assessed as inhibition of fungal growth after 24 hrs by CLSI protocol based two fold serial dilution method; procedure, shortened: as §1
[15] = test system: Enterococcus faecalis; experiment: Antibacterial activity against Enterococcus faecalis assessed as inhibition of bacterial growth after 24 hrs by CLSI protocol based two fold serial dilution method; procedure, shortened: as §1
[16] = test system: Escherichia coli; experiment: Antibacterial activity against Escherichia coli ATCC 25922 assessed as inhibition of bacterial growth after 24 hrs by CLSI protocol based two fold serial dilution method; procedure, shortened: as §1

| SMILES | MIC [1] | MIC [2] | MIC [3] | MIC [4] | MIC [5] | MIC [6] | MIC [7] | MIC [8] | MIC [9] | MIC [10] | MIC [11] | MIC [12] | MIC [13] | MIC [14] | MIC [15] | MIC [16] |
| --- | --- | --- | --- | --- | --- | --- | --- | --- | --- | --- | --- | --- | --- | --- | --- | --- |
| CCn1cc(-c2csc(N)n2)c(=O)c2cc(F)c(N3CCN(Cc4ccc(Cl)c(Cl)c4)CC3)cc21 | 482 µM (≈ 257 µg/mL) | 482 µM (≈ 257 µg/mL) | 15 µM (≈ 7.99 µg/mL) | 241 µM (≈ 128 µg/mL) | 241 µM (≈ 128 µg/mL) | 8 µM (≈ 4.26 µg/mL) | 241 µM (≈ 128 µg/mL) | 482 µM (≈ 257 µg/mL) | 241 µM (≈ 128 µg/mL) | 482 µM (≈ 257 µg/mL) | 241 µM (≈ 128 µg/mL) | 241 µM (≈ 128 µg/mL) | 482 µM (≈ 257 µg/mL) | 482 µM (≈ 257 µg/mL) | 30 µM (≈ 16 µg/mL) | 15 µM (≈ 7.99 µg/mL) |
| CCn1cc(-c2csc(N)n2)c(=O)c2cc(F)c(N3CCN(CC(=O)N(C)C)CC3)cc21 | 140 µM (≈ 64.2 µg/mL) | 35 µM (≈ 16 µg/mL) | 70 µM (≈ 32.1 µg/mL) | 17 µM (≈ 7.8 µg/mL) | 35 µM (≈ 16 µg/mL) | 279 µM (≈ 128 µg/mL) | 140 µM (≈ 64.2 µg/mL) | 70 µM (≈ 32.1 µg/mL) | 70 µM (≈ 32.1 µg/mL) | 279 µM (≈ 128 µg/mL) | 70 µM (≈ 32.1 µg/mL) | 70 µM (≈ 32.1 µg/mL) | 70 µM (≈ 32.1 µg/mL) | 140 µM (≈ 64.2 µg/mL) | 140 µM (≈ 64.2 µg/mL) | 70 µM (≈ 32.1 µg/mL) |
| CCn1cc(-c2csc(N)n2)c(=O)c2cc(N3CCNCC3)c(Cl)cc21 | 1320 µM (≈ 513 µg/mL) | 82 µM (≈ 32 µg/mL) | 658 µM (≈ 257 µg/mL) | 82 µM (≈ 32 µg/mL) | 164 µM (≈ 63.9 µg/mL) | 1320 µM (≈ 513 µg/mL) | 329 µM (≈ 128 µg/mL) | 329 µM (≈ 128 µg/mL) | 164 µM (≈ 63.9 µg/mL) | 41 µM (≈ 16 µg/mL) | 658 µM (≈ 257 µg/mL) | 329 µM (≈ 128 µg/mL) | 329 µM (≈ 128 µg/mL) | 164 µM (≈ 63.9 µg/mL) | 329 µM (≈ 128 µg/mL) | 164 µM (≈ 63.9 µg/mL) |
| CCn1cc(-c2csc(N)n2)c(=O)c2cc(F)c(N3CCN(CC(=O)N(CCO)CCO)CC3)cc21 | 62 µM (≈ 32.2 µg/mL) | 124 µM (≈ 64.3 µg/mL) | 62 µM (≈ 32.2 µg/mL) | 8 µM (≈ 4.15 µg/mL) | 62 µM (≈ 32.2 µg/mL) | 31 µM (≈ 16.1 µg/mL) | 62 µM (≈ 32.2 µg/mL) | 62 µM (≈ 32.2 µg/mL) | 15 µM (≈ 7.78 µg/mL) | 62 µM (≈ 32.2 µg/mL) | 62 µM (≈ 32.2 µg/mL) | 62 µM (≈ 32.2 µg/mL) | 62 µM (≈ 32.2 µg/mL) | 8 µM (≈ 4.15 µg/mL) | 15 µM (≈ 7.78 µg/mL) | 15 µM (≈ 7.78 µg/mL) |
| CCn1cc(-c2csc(N)n2)c(=O)c2cc(F)c(N3CCN(CC(=O)N(C(C)C)C(C)C)CC3)cc21 | 249 µM (≈ 128 µg/mL) | 62 µM (≈ 31.9 µg/mL) | 124 µM (≈ 63.8 µg/mL) | 249 µM (≈ 128 µg/mL) | 498 µM (≈ 256 µg/mL) | 996 µM (≈ 513 µg/mL) | 498 µM (≈ 256 µg/mL) | 996 µM (≈ 513 µg/mL) | 498 µM (≈ 256 µg/mL) | 249 µM (≈ 128 µg/mL) | 249 µM (≈ 128 µg/mL) | 249 µM (≈ 128 µg/mL) | 498 µM (≈ 256 µg/mL) | 498 µM (≈ 256 µg/mL) | 249 µM (≈ 128 µg/mL) | 498 µM (≈ 256 µg/mL) |
